Only some compounds are listed: those with a hit (about 2.2% of all), similar ones and a draw of the others.
CendR NRP1 mod: alters CendR peptide binding to human NRP-1; inhibition, % at 25 µM; FAM-RPARPAR peptide binding to NRP-1, fluorescence polarization; 360,000 compounds, 0.85% hits; O14786;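 active = inhibition or corrected inhibition above about 18%, plus a signal ratio from 0.5 to 1.5, limit read from the data, passing the limit was not always enough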
ARFGAP1 inhibitor: inhibits rat ARF GTPase activating protein 1. Q62848. Arfgap1-stimulated ARF1 GTP hydrolysis, GDP FP detection. inhibition, % at 16.5 µM. 360,000 compounds, 0.26% hits;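 active = inhibition above a per-plate limit, mean inhibition of low control wells plus 3 SD, cut at about 25% in these data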;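 also: 0% = DMSO wells with enzyme and 100% = wells lacking Arfgap1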
Target sequence (Q62848 1-136 limits assumed): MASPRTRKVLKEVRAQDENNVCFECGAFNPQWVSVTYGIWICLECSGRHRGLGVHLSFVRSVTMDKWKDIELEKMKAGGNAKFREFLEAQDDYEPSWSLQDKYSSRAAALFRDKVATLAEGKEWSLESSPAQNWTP
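Material: rat Arfgap1 catalytic domain, aa 1-136; also added: human ARF1(Δ1-17)-GTP substrate; compound dosing: one concentration, 16.5 µM, DMSO 1.26%; incubation: GTP hydrolysis reaction 2 h at 25 °C; measured by: Tracer-displacement fluorescence polarization with EDTA stop, 620/688 nm; evaluation: % inhibition from polarization; repeats: one replicate per compound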
V-ATPase pH: alters yeast V-ATPase proton transport. S. cerevisiae, pHLuorin cytosolic pH fluorescence. response, % at 10 µM. 350,000 compounds, 0.37% hits; in the data active = response mostly above about 7.3%, no sharp cut-off; inactive = mostly below about 5.4%; also: actives read high
Exocytosis inh: blocks lytic granule exocytosis; inhibition, % at 10 µM; 360,000 compounds, 0.66% hits; TALL-104 LAMP-1 surface exposure, flow cytometry; cells stimulated with thapsigargin and PMA;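 active = inhibition above about 55%, limit read from the data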
ASAP1 GAP inh: ASAP1 ArfGAP inhibition; Q9ULH1; ASAP1-stimulated ARF1 GTP hydrolysis, GDP FP detection; inhibition, % at 16.5 µM; 360,000 compounds, 0.19% hits; AID 624377; in the data active = inhibition above about 25%;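 also: 0% = vehicle with enzyme and substrate and 100% = no enzyme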
VATPase regulator: modulates yeast V-ATPase proton transport; shares compounds with V-ATPase pH; response, % at 10 µM; S. cerevisiae pHLuorin cytosolic pH; 980 compounds, 2% hits; in the data active = response above about 24%;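 also: plate controls were vehicle wells for no effect and positive control wells for full effect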
ASAP1 GAP conf: confirmation of human ASAP1 inhibitors; shares compounds with ASAP1 GAP inh; ASAP1-stimulated Arf1 GTPase, GDP fluorescence polarization; inhibition, % at 16.5 µM; 620 compounds, 37% hits;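 active = mean inhibition over triplicates exceeds the hit threshold derived for the earlier primary screening run, cut at about 25% in these data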
ARFGAP1 inh conf: rat ARFGAP1 inhibition, confirmed; shares compounds with ARFGAP1 inhibitor; ARFGAP1-stimulated ARF1 GTP hydrolysis, GDP tracer FP; inhibition, % at 16.5 µM; 890 compounds, 30% hits; AID 651608;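 active = average inhibition over triplicates above the hit cutoff set in the earlier primary screen, cut at about 25% in these data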;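 also: 0% = Arfgap1 plus ARF1-GTP with DMSO and 100% = wells lacking Arfgap1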
Target sequence (Q62848 whole entry, looked up): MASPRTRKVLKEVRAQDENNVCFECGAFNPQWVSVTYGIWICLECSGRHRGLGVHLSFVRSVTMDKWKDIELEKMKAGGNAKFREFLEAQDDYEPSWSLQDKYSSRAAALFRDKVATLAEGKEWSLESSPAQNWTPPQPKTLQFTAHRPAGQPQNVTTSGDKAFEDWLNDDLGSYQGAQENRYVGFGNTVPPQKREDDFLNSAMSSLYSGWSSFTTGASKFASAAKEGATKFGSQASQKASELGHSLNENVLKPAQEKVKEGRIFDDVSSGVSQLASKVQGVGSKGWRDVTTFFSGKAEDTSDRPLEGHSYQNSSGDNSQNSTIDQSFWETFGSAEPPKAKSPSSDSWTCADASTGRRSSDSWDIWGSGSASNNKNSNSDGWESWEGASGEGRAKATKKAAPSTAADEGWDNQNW
Exocytosis CP01: blocks lytic granule exocytosis | shares compounds with Exocytosis inh | TALL-104 cells, LAMP-1 externalization, flow cytometry; stimulated with PMA plus thapsigargin | inhibition, % at 10 µM | 1,500 compounds, 11% hits | AID 651954; in the data active = inhibition above about 60%;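 also: 0% = stimulated vehicle wells and 100% = unstimulated wells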
Active calls of the source: *; · = not tested or not shown.

SMILES	CendR NRP1 mod	ARFGAP1 inhibitor	V-ATPase pH	Exocytosis inh	ASAP1 GAP inh	others
CCOc1ccccc1CN1C2CCC1CC(c1ccc(C)cc1)C2 (configuration not stated)	-7	-2	2	67*	-8	Exocytosis CP01=-13
Cc1ccc(NC(=O)CC[C@H]2O[C@@H](n3cnc4c(NC(=O)c5ccccc5)ncnc43)[C@H](O)[C@@H]2O)cc1C	8	-4	·	-2	-6
COC(=O)C1=C(c2ccc(OC(F)(F)F)cc2)C[C@@H]2CC[C@H]1N2C(=O)NC1CC1	-6	4	9	-2	4
CCCOC(=O)c1ccccc1C(=O)OCCC	7	-9	1	0	-15
c1ccc(Cc2cnc(N3CCNCC3)nc2)cc1	·	-5	·	·	-8
Nc1ccc2ccc3cccc[n+]3c2c1	131	0	-75	21	-3
COCCCn1c(N)c(C(=O)Nc2sc3c(c2C(=O)OC)CCCC3)c2nc3ccccc3nc21	-61	27*	0	7	29*	ASAP1 GAP conf=-3;ARFGAP1 inh conf=2
NC1=NC(=O)N2CC12 (configuration not stated)	-14	8	-1	-2	11
COC(=O)C1=C(c2ccc(F)cc2F)C[C@@H]2CC[C@H]1N2C(=O)N1CCOCC1	16	-2	0	-10	2
C#CCOc1ccc2c(c1)c(C(C)=O)c(C)n2Cc1ccccc1	3	15	-2	60*	12	Exocytosis CP01=-4
COC(=O)C1C(c2ccc(I)cc2)CC2CCC1N2C (configuration not stated)	·	11	·	·	26*	ASAP1 GAP conf=5
O=C(Cc1c[nH]c2ccccc12)NNCc1ccc(N(CCCl)CCCl)cc1	-10	4	0	2	-13
O=C1NC(=S)NC(=O)C1=Cc1c(Cl)cccc1Cl	-34	-2	1	-5	8
CC1CN1P(=O)(Oc1ccc2ccccc2c1)N1CC1C (configuration not stated)	14	-7	1	-13	-4
COCCNC(=O)c1ccc(N2CC3CC(C2)c2cccc(=O)n2C3)c([N+](=O)[O-])c1 (configuration not stated)	-1	35*	0	-2	7	ARFGAP1 inh conf=3
COc1ccccc1Oc1c(C)oc2cc(OC(=O)N(C)C)ccc2c1=O	-8	27*	0	-9	-11	ARFGAP1 inh conf=2
Cc1[nH]c2ccccc2c1C(=O)C(=O)N1CC2CC(C1)c1cccc(=O)n1C2 (configuration not stated)	-2	-3	9.1*	-5	-14	VATPase regulator=-1
CC[N+](C)(CC)CCCCOc1ccc2c(c1)C(=O)c1cc(OCCCC[N+](C)(CC)CC)ccc1-2	-3	26*	0	-4	0	ARFGAP1 inh conf=14
C/C(=N\N(C)c1ccccc1)c1c(O)[nH]c(=O)[nH]c1=O	2	3	-8	-10	-14
NCCc1ccc(O)cc1	-2	29*	0	-1	4	ARFGAP1 inh conf=2
O=C(Cc1ccccc1)OCC(=O)N1CCN(S(=O)(=O)c2ccc(Cl)cc2)CC1	-3	5	-1	2	8
CC1CC(C)CN(C(=O)COC(=O)c2cn(C)c3ccccc23)C1 (configuration not stated)	3	42*	5	4	18	ARFGAP1 inh conf=49*
Cc1cc(N2CCNC[C@@H]2C)ccc1N1CCN[C@H](C)C1	·	-7	·	·	-14
COc1cccc(CN2CCCCC2c2cccnc2)c1 (configuration not stated)	-13	25*	-3	4	-11	ARFGAP1 inh conf=2
CN1C(=O)/C(=C\c2ccc(Br)s2)C(=O)NC1=S	-24	0	21*	-1	0	VATPase regulator=97*
SMILES	CendR NRP1 mod	ARFGAP1 inhibitor	V-ATPase pH	Exocytosis inh	ASAP1 GAP inh	others
CNS(=O)(=O)c1ccc(-c2ccc(C=C3C(=O)NC(=O)NC3=O)o2)cc1	-35	-18	6	9	-2
CC(=O)N1Cc2cnnn2-c2ccccc2C1(C#N)Cc1ccccc1 (configuration not stated)	4	7	0	0	6
CCc1c(C(=O)NN2C(=O)C3C4CCC(O4)C3C2=O)csc1C (configuration not stated)	-2	-4	-5	-7	26*	ASAP1 GAP conf=-1
COc1ccc(CN2CCCCC2c2cccnc2)cc1C (configuration not stated)	12	-2	2	5	2
O=C1C=C(N2CC2)c2ccccc2C1=O	25*	-6	0	0	31*	ASAP1 GAP conf=-6
CCCOc1ccc(C(C)=O)cc1Cc1c(O)[nH]c(=S)[nH]c1=O	12	26*	-3	6	2	ARFGAP1 inh conf=2
COc1ccc2ccc(O)c(CN3CC=C(c4ccccc4)CC3)c2c1	-5	8	2	92*	4	Exocytosis CP01=17
CC(Cc1ccc(O)cc1)NCC(O)c1ccc(O)c(O)c1 (configuration not stated)	-14	-2	3	66*	7	Exocytosis CP01=-2
C#CC1(OC(=O)c2ccccc2)CC(C)N(C)CC1C (configuration not stated)	-5	1	1	-12	24
O=C(CCc1ccccc1)N1Cc2cc(N3CCCCC3)ccc2-n2nncc2C1	-14	25*	·	1	-10	ARFGAP1 inh conf=3
CCOC(=O)c1c(C)n(Cc2ccccc2)c2ccc(OCC(O)CN3C(=O)CNC3=O)cc12 (configuration not stated)	-12	8	-1	1	-4
CNC(C(=O)c1ccccc1)C(OC(C)=O)c1cccc([N+](=O)[O-])c1 (configuration not stated)	1	-13	0	13	-1
CC(C)(C)c1cc(O)ccc1O	·	1	·	·	1
CCC(C)NC(=O)c1c(N)n(CCCOC)c2nc3ccccc3nc12 (configuration not stated)	-12	-16	-2	5	27*	ASAP1 GAP conf=15
O=c1[nH]c(=O)n(-c2ccc(F)cc2)c(O)c1/C=C1\C=Nc2ccccc21	-104	6	-3	56*	2	Exocytosis CP01=-3
FC(F)(F)Oc1ccc(C2NCc3ccccc3-n3cccc32)cc1 (configuration not stated)	4	-5	1	59*	3	Exocytosis CP01=-15
O=Cc1cn(Cc2ccc(F)cc2)c2ccccc12	-5	15	0	-3	25*	ASAP1 GAP conf=2

Screening data: PubChem, several laboratories
